Converted amounts (≈) assume the structure as drawn. The source made the active and inactive calls. The calls are words filed in the database; no cut-off is given here.
Experiments:
Murine leukemia virus [1] = experiment: Inhibitory activity on moloney murine leukemia retrovirus.; assay type: functional
Outline: (§1)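 SC-1 cells (3.5 × 10⁴ mL⁻¹) seeded in 5% FBS-MEM 1 day ahead. Compound dilutions added in triplicate, then 20-40 pfu Moloney virus per well, shaken at 0, 30 and 60 min. Incubated 5 days, 37 °C, 5% CO₂; viability checked for toxicity. Then UV 3 min, XC cells overlaid (2 × 10⁵ mL⁻¹), 4 days, 0.5% crystal violet stain, plaques counted. MIC₅₀ interpolated between two dilutions.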

[2] = Therapeutic index(TI) was measured as ratio of TD50 and MIC50 (Retrovirus); settings: retroviridae
CCRF-CEM [3] = experiment: Inhibitory activity against T4-lymphocytes (CEM cell line) infected with HIV-1; inactive; assay type: functional, cell-based; settings: Homo sapiens
CCRF-CEM [4] = experiment: Inhibition of T4-lymphocytes (CEM cell line) infected with HIV-1.; assay type: functional, cell-based; settings: Homo sapiens
CCRF-CEM [5] = experiment: Inhibitory activity against T4-lymphocytes (CEM cell line) infected with HIV-1; moderate; assay type: functional, cell-based; settings: Homo sapiens
Murine leukemia virus [6] = experiment: Concentration inhibiting moloney murine leukemia retrovirus; assay type: functional; outline: as §1
[7] = system: Human immunodeficiency virus 1; experiment: Inhibitory activity against HIV-1 in T4-lymphocytes (CEM cell line).; assay type: functional, organism-based; settings: Human immunodeficiency virus 1, CCRF-CEM
HIV-1 = experiment: Therapeutic index (TI) was measured as ratio of IC50 and EC50 (HIV-1); settings: human immunodeficiency virus 1; read-out: TI50
CCRF-CEM [8] = experiment: Inhibitory activity against T4-lymphocytes (CEM cell line) infected with HIV-1; active; assay type: functional, cell-based; settings: Homo sapiens

Compound	TD50 (Murine leukemia virus [1]) [µg/mL]	TI [2] [TD50/MIC50]	IC50 (CCRF-CEM [4]) [µM]	Activity (CCRF-CEM [5])	EC50 [7] [µM]	also measured
Cl.Cl.Cn1cc(NC(=O)c2cc(NC(=O)c3cc(NC(=O)c4ccccc4C(=O)Nc4cc(C(=O)Nc5cc(C(=O)Nc6cc(C(=O)NCCC(=N)N)n(C)c6)n(C)c5)n(C)c4)cn3C)cn2C)cc1C(=O)NCCC(=N)N	>100	> 1.26	–	–	–	–
Cn1cc(NC(=O)[C@H]2CCC(N)=N2)cc1C(=O)NCCC(=N)N	–	–	> 127	–	–	Activity (CCRF-CEM [3]): inactive
Cl.Cl.Cn1cc(NC(=O)c2cc(NC(=O)c3cc(NC(=O)C4CCC4C(=O)Nc4cc(C(=O)Nc5cc(C(=O)Nc6cc(C(=O)NCCC(=N)N)n(C)c6)n(C)c5)n(C)c4)cn3C)cn2C)cc1C(=O)NCCC(=N)N (stereo not given)	83.5	1.7	–	Moderate	–	MIC50 (Murine leukemia virus [6]): > 50 µg/mL
Cn1cc(NC(=O)c2cc(NC(=O)CCCCCCC(=O)Nc3cc(C(=O)Nc4cc(C(=O)NCCC(=N)N)n(C)c4)n(C)c3)cn2C)cc1C(=O)NCCC(=N)N	–	–	–	–	–	Activity (CCRF-CEM [3]): inactive
Cn1cc(NC(=O)c2cc(NC(=O)[C@H]3C[C@@H]3C(=O)Nc3cc(C(=O)Nc4cc(C(=O)NCCC(=N)N)n(C)c4)n(C)c3)cn2C)cc1C(=O)NCCC(=N)N	–	–	–	Moderate	3.44	–
Cn1cc(NC(=O)c2cc(NC(=O)CCCCCCCCC(=O)Nc3cc(C(=O)Nc4cc(C(=O)NCCC(=N)N)n(C)c4)n(C)c3)cn2C)cc1C(=O)NCCC(=N)N	–	–	–	–	–	Activity (CCRF-CEM [3]): inactive
Cn1cc(NC(=O)[C@@H]2CCC(N)=N2)cc1C(=O)NCCC(=N)N	–	–	> 127	–	–	Activity (CCRF-CEM [3]): inactive
Cn1cc(NC(=O)c2cc(NC(=O)[C@H]3CCC[C@@H]3C(=O)Nc3cc(C(=O)Nc4cc(C(=O)NCCC(=N)N)n(C)c4)n(C)c3)cn2C)cc1C(=O)NCCC(=N)N	–	–	168	Moderate	46.3	–
Cn1cc(NC(=O)c2cc(NC(=O)c3cc(NC(=O)CCCCCCC(=O)Nc4cc(C(=O)Nc5cc(C(=O)Nc6cc(C(=O)NCCC(=N)N)n(C)c6)n(C)c5)n(C)c4)cn3C)cn2C)cc1C(=O)NCCC(=N)N	–	–	> 100	–	–	Activity (CCRF-CEM [3]): inactive
Cn1cc(NC(=O)c2cc(NC(=O)CCCCCCCCCC(=O)Nc3cc(C(=O)Nc4cc(C(=O)NCCC(=N)N)n(C)c4)n(C)c3)cn2C)cc1C(=O)NCCC(=N)N	–	–	57	Moderate	3.9	selectivity ratio (HIV-1): 14.6
Cn1cc(NC(=O)c2cc(NC(=O)/C=C\C(=O)Nc3cc(C(=O)Nc4cc(C(=O)NCCC(=N)N)n(C)c4)n(C)c3)cn2C)cc1C(=O)NCCC(=N)N	–	–	–	–	0.35	Activity (CCRF-CEM [8]): Active
Cn1cc(NC(=O)c2cc(NC(=O)/C=C/C(=O)Nc3cc(C(=O)Nc4cc(C(=O)NCCC(=N)N)n(C)c4)n(C)c3)cn2C)cc1C(=O)NCCC(=N)N	–	–	–	–	1.37	Activity (CCRF-CEM [8]): Active
Cn1cc(NC(=O)c2cc(NC(=O)[C@H]3CCC(N)=N3)c[nH]2)cc1C(=O)NCCC(=N)N	–	–	750	Moderate	91	selectivity ratio (HIV-1): 8.2
Cn1cc(NC(=O)c2cc(NC(=O)[C@H]3C[C@H]3C(=O)Nc3cc(C(=O)Nc4cc(C(=O)NCCC(=N)N)n(C)c4)n(C)c3)cn2C)cc1C(=O)NCCC(=N)N	–	–	–	Moderate	42.5	–
Nc1ccn([C@H]2CC[C@@H](CO)O2)c(=O)n1 [ZALCITABINE]	>100	> 135.14	–	–	–	MIC50 (Murine leukemia virus [6]): 0.74 µg/mL (≈ 3.5 µM)
Cl.Cl.Cn1cc(NC(=O)c2cc(NC(=O)c3cc(NC(=O)[C@@H]4C5C=CC(C5)[C@H]4C(=O)Nc4cc(C(=O)Nc5cc(C(=O)Nc6cc(C(=O)NCCC(=N)N)n(C)c6)n(C)c5)n(C)c4)cn3C)cn2C)cc1C(=O)NCCC(=N)N	>100	> 4.54	–	–	–	–
Cn1cc(NC(=O)c2cc(NC(=O)[C@@H]3CCC(N)=N3)c[nH]2)cc1C(=O)NCCC(=N)N	–	–	750	Moderate	88	selectivity ratio (HIV-1): 8.5

Compound	TD50 (Murine leukemia virus [1]) [µg/mL]	TI [2] [TD50/MIC50]	IC50 (CCRF-CEM [4]) [µM]	Activity (CCRF-CEM [5])	EC50 [7] [µM]	also measured
Cl.Cl.Cn1cc(NC(=O)c2cc(NC(=O)c3cc(NC(=O)c4cccc(C(=O)Nc5cc(C(=O)Nc6cc(C(=O)Nc7cc(C(=O)NCCC(=N)N)n(C)c7)n(C)c6)n(C)c5)c4)cn3C)cn2C)cc1C(=O)NCCC(=N)N	>100	2	–	–	–	Activity (CCRF-CEM [8]): Active; MIC50 (Murine leukemia virus [6]): > 50 µg/mL
Cl.Cl.Cn1cc(NC(=O)c2cc(NC(=O)c3cc(NC(=O)/C=C\C(=O)Nc4cc(C(=O)Nc5cc(C(=O)Nc6cc(C(=O)NCCC(=N)N)n(C)c6)n(C)c5)n(C)c4)cn3C)cn2C)cc1C(=O)NCCC(=N)N	84.29	7.52	–	–	–	Activity (CCRF-CEM [3]): inactive
Cc1cn([C@H]2C[C@H](N=[N+]=[N-])[C@@H](CO)O2)c(=O)[nH]c1=O [ZIDOVUDINE]	>100	> 714000	–	–	–	MIC50 (Murine leukemia virus [6]): 0.0014 µg/mL (≈ 0.00524 µM)
Cn1cc(NC(=O)c2cc(NC(=O)c3cccc(C(=O)Nc4cc(C(=O)Nc5cc(C(=O)NCCC(=N)N)n(C)c5)n(C)c4)c3)cn2C)cc1C(=O)NCCC(=N)N	–	–	–	–	3.55	Activity (CCRF-CEM [8]): Active
Cl.Cl.Cl.Cn1cc(NC(=O)c2cc(NC(=O)c3cc(NC(=O)c4cc(C(=O)Nc5cc(C(=O)Nc6cc(C(=O)Nc7cc(C(=O)NCCC(=N)N)n(C)c7)n(C)c6)n(C)c5)cc(C(=O)Nc5cc(C(=O)Nc6cc(C(=O)Nc7cc(C(=O)NCCC(=N)N)n(C)c7)n(C)c6)n(C)c5)c4)cn3C)cn2C)cc1C(=O)NCCC(=N)N	>100	> 1.6	–	–	–	MIC50 (Murine leukemia virus [6]): 62.8 µg/mL
Cl.Cl.Cn1cc(NC(=O)c2cc(NC(=O)c3cc(NC(=O)/C=C/C(=O)Nc4cc(C(=O)Nc5cc(C(=O)Nc6cc(C(=O)NCCC(=N)N)n(C)c6)n(C)c5)n(C)c4)cn3C)cn2C)cc1C(=O)NCCC(=N)N	100	625	–	–	–	Activity (CCRF-CEM [8]): Active
Cn1cc(NC(=O)c2cc(NC(=O)c3cc(NC(=O)CCC(=O)Nc4cc(C(=O)Nc5cc(C(=O)Nc6cc(C(=O)NCCC(=N)N)n(C)c6)n(C)c5)n(C)c4)cn3C)cn2C)cc1C(=O)NCCC(=N)N	–	–	–	–	–	Activity (CCRF-CEM [3]): inactive
Cl.Cl.Cn1cc(NC(=O)c2cc(NC(=O)c3cc(NC(=O)c4ccc(C(=O)Nc5cc(C(=O)Nc6cc(C(=O)Nc7cc(C(=O)NCCC(=N)N)n(C)c7)n(C)c6)n(C)c5)cc4)cn3C)cn2C)cc1C(=O)NCCC(=N)N	>100	> 25.13	–	–	–	Activity (CCRF-CEM [8]): Active
Cn1cc(NC(=O)c2cc(NC(=O)[C@@H]3CCCC[C@H]3C(=O)Nc3cc(C(=O)Nc4cc(C(=O)NCCC(=N)N)n(C)c4)n(C)c3)cn2C)cc1C(=O)NCCC(=N)N	–	–	181	Moderate	5.6	–
Cl.Cl.Cn1cc(NC(=O)c2cc(NC(=O)c3cc(NC(=O)c4cncc(C(=O)Nc5cc(C(=O)Nc6cc(C(=O)Nc7cc(C(=O)NCCC(=N)N)n(C)c7)n(C)c6)n(C)c5)c4)cn3C)cn2C)cc1C(=O)NCCC(=N)N	>100	–	–	Moderate	–	MIC50 (Murine leukemia virus [6]): > 100 µg/mL
Cn1cc(NC(=O)c2cc(NC(=O)c3cc(NC(=O)CCCCCCCCCCCCCCCCCCCCCCC(=O)Nc4cc(C(=O)Nc5cc(C(=O)Nc6cc(C(=O)NCCC(=N)N)n(C)c6)n(C)c5)n(C)c4)cn3C)cn2C)cc1C(=O)NCCC(=N)N	–	–	> 120	–	–	Activity (CCRF-CEM [3]): inactive
Cn1cc(NC(=O)c2cc(NC(=O)[C@H]3CC[C@@H]3C(=O)Nc3cc(C(=O)Nc4cc(C(=O)NCCC(=N)N)n(C)c4)n(C)c3)cn2C)cc1C(=O)NCCC(=N)N	–	–	–	–	0.42	Activity (CCRF-CEM [8]): Active
Cn1cc(NC(=O)c2cc(NC(=O)Nc3cc(C(=O)Nc4cc(C(=O)NCCC(=N)N)n(C)c4)n(C)c3)cn2C)cc1C(=O)NCCC(=N)N	–	–	–	Moderate	11.9	–
Cl.Cl.Cn1cc(NC(=O)c2cc(NC(=O)c3cc(NC(=O)c4ccc(C(=O)Nc5cc(C(=O)Nc6cc(C(=O)Nc7cc(C(=O)NCCC(=N)N)n(C)c7)n(C)c6)n(C)c5)nc4)cn3C)cn2C)cc1C(=O)NCCC(=N)N	>100	> 6.28	–	–	–	Activity (CCRF-CEM [8]): Active
Cl.Cl.Cn1cc(NC(=O)c2cc(NC(=O)c3cc(NC(=O)c4cccc(C(=O)Nc5cc(C(=O)Nc6cc(C(=O)Nc7cc(C(=O)NCCC(=N)N)n(C)c7)n(C)c6)n(C)c5)n4)cn3C)cn2C)cc1C(=O)NCCC(=N)N	>100	> 4.4	–	–	–	Activity (CCRF-CEM [8]): Active
Cn1cc(NC(=O)c2cc(NC(=O)CCCCCCCCCCC(=O)Nc3cc(C(=O)Nc4cc(C(=O)NCCC(=N)N)n(C)c4)n(C)c3)cn2C)cc1C(=O)NCCC(=N)N	–	–	78	Moderate	6.6	–

Source: ChEMBL document CHEMBL1126301, “Anti-HIV-I activity of linked lexitropsins” (J Med Chem, 1992)
